Rows were chosen to be rich in hits. Some 2.7% of all compounds tested hit in one or more screens of this group.
14-3-3 Bad inh: disrupts binding of bovine 14-3-3 zeta to phospho-Bad peptide; inhibition, % at 21.7 µM; hit rate 0.71% among 220,000; TR-FRET 14-3-3zeta/Dy647-pBad peptide displacement, 1 h;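 active = inhibition above about 70%, limit read from the data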;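 note: 0% = full 14-3-3 plus peptide FRET controls and 100% = background without 14-3-3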
Target sequence (P63103 whole entry, looked up): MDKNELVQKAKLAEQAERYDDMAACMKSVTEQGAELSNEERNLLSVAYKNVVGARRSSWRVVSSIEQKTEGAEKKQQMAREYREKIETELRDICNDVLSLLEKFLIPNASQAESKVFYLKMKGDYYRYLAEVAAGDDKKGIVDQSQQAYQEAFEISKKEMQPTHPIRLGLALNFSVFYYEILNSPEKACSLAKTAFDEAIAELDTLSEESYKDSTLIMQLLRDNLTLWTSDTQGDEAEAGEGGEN
Wee1 degr inh: inhibitors of human Wee1 degradation | AID 1321 | hit rate 1.2% among 220,000 | reporter increase, % at 5 µM | HeLa Luc-Wee1K328M stability, luciferase luminescence; 100% = proteasome inhibitor MG132 effect;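 active = activation above the mean of all tested compounds plus 3 SD, set per screening run, cut at about 8.8% in these data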;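 note: cells exposed to compound for 20 h before luminescence read; 0% = DMSO alone and 100% = MG132 at 30 µM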
Hck-Nef inh: inhibitors of human Hck kinase activated by Nef | hit rate 0.68% among 220,000 | P08631 | Recombinant Hck-YEEI plus Nef, Z-Lyte FRET kinase assay | inhibition, % at 20 µM;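 active = Hck-Nef kinase inhibition above about 50%, limit read from the data; inactive = inhibition below that limit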;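 note: 0% = DMSO with Hck plus Nef and 100% = Hck alone without Nef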
TbHK1 inh: T. brucei hexokinase 1 inhibition; recombinant TbHK1, G6PDH-coupled NADH A340; inhibition, % at 10 µM; hit rate 0.11% among 220,000;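 active = inhibition of 50% or more in the single-dose primary screen; inactive = inhibition below 50%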
Mdm2 ligase inh: inhibitors of human Mdm2 E3 ubiquitin ligase. cell-based MDM2 ubiquitination luciferase reporter, 2 h; 0 = plate control, 100 = twice control, blank-subtracted. signal enhancement, % at 5 µM. hit rate 0.11% among 210,000. AID 1230;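 active = signal enhancement of 30% or more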;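 note: luminescence tracks abundance of the self-degrading MDM2-luciferase fusion protein; higher signal means inhibition of MDM2 E3 ligase activity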
Target sequence (Q00987 whole entry, looked up, the tested form may be a part): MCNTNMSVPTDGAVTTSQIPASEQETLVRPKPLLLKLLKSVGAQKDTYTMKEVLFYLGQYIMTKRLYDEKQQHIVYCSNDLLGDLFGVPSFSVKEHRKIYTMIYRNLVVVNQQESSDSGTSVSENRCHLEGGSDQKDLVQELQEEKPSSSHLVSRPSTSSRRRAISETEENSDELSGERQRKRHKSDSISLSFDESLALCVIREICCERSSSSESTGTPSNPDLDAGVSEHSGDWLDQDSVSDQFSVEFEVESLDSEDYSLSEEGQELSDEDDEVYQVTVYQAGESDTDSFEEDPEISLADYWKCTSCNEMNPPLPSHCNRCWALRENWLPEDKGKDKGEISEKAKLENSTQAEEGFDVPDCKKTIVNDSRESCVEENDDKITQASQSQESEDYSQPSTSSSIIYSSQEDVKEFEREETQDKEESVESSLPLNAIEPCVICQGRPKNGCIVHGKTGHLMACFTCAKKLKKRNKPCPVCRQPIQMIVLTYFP
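Test system: stable mammalian line carrying autodegrading MDM2–luciferase fusion reporter; quantity: 2000 cells in each well; times: 4 h cell settling then 2 h compound exposure, 37 °C; detection: luminescence with SteadyLite reagent, 15 min at room temperature; evaluation: percent signal gain over controls, blank-subtracted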
Numbers without * were called inactive; · = no result shown; [ ] = remark or other dose.

SMILES | 14-3-3 Bad inh | Wee1 degr inh | Hck-Nef inh | TbHK1 inh | Mdm2 ligase inh
O=C(CO/N=C/c1ccccc1OC(F)F)N1CCc2ccccc21 | 83.9*[fluorescence artefact?] | -3.0 | 1.8 | -1.5 | -4.8
C=CCN(c1ccccc1Cl)S(=O)(=O)c1cccc(C(=O)OCC(=O)N(C)C2CCS(=O)(=O)C2)c1 (stereo not given) | -13.3 | -0.9 | 2.8 | -6.8 | 5.5
Cc1ccc(-c2nsc(SCC(=O)NCc3ccc4c(c3)OCO4)n2)cc1 | 1.8 | 1.0 | 0.0 | -0.3 | -2.1
CC(C)C(c1nnnn1C(C)(C)C)N1CCOCC1 (stereo not given) | 71.0* | -2.2 | -0.1 | -0.2 | -5.5
CC(C)N1C(=O)c2ccccc2N(Cc2ccccc2)S1(=O)=O | -1.9 | 10.4* | 2.9 | -5.5 | -7.0
Cc1ccc2[nH]c(C(F)(F)F)cc(=O)c2c1 | 11.8 | -2.2 | -2.0 | -15.6 | -9.7
O=C1c2ccccc2-c2nnc(-c3ccc(F)cc3)cc21 | -9.6 | 9.8* | 1.2 | -8.1 | -47.7
NS(=O)(=O)c1ccc(CCNC(=O)CSc2nc3ccsc3c(=O)n2CC2CCC(C(=O)O)CC2)cc1 (stereo not given) | -0.2 | 10.7* | 17.7 | -1.0 | -3.2
Cc1ccc(O)c(NC(=O)CCC2CCCCC2)c1 | -12.0 | 9.1* | 0.0 | 3.1 | -10.6
Cc1ccc(C(=O)Cn2nc(C)c([N+](=O)[O-])c2C)c(C)c1 | 7.8 | 0.6 | 14.4 | 2.2 | -18.0
COc1cc(Cl)cc(NC(=O)CCN2CCN(C)CC2)c1 | 76.5* | -1.3 | -0.6 | 4.9 | -17.8
CCCCN(C)CCNC(=O)c1ccc2c(c1)NC(=O)C(N1CCCCC1)S2 (stereo not given) | · | 0.1 | -0.3 | 7.8 | -18.1
COc1ccc(CNC(=O)C2CCCN(S(=O)(=O)c3cc(C)ccc3OC)C2)cc1 (stereo not given) | -1.6 | -4.9 | -1.0 | 1.5 | 4.5
CCCc1nc(SCC(=O)NNC(=O)c2ccc(OC)cc2)c2ccccc2n1 | 97.7* | 2.2 | 24.4 | -2.3 | -23.1
c1ccc(Oc2ccc(-c3ccnc4nc(N5CCOCC5)nn34)cc2)cc1 | 0.7 | 9.3* | 2.8 | -21.3 | -16.3
O=c1[nH]c(CSc2nc3ccccc3s2)nc2ccccc12 | 1.4 | 9.0* | 13.5 | -11.5 | ·
CC(C)(C)c1csc(NC(=O)c2ccc(Cl)s2)n1 | 5.8 | 8.5 | -1.1 | -7.7 | -7.1
O=C(/C=C/c1ccc(F)cc1)Nc1nc2ccccc2[nH]1 | 9.1 | 10.4* | 0.2 | -11.9 | -25.4
S=C(Nc1ccccc1)N1CCN(C/C=C/c2ccccc2)CC1 | -10.1 | 10.0* | 15.6 | 2.3 | 14.4
CCSC1=N/C(=C\c2ccc(-c3ccccc3[N+](=O)[O-])o2)C(=O)S1 | 9.1 | 2.8 | 7.8 | 1.1 | 0.3
O=C(Nc1ccc2nc3ccccc3nc2c1)c1ccc(Br)cc1 | 41.6 | -2.9 | 0.4 | -5.9 | -12.0
COc1ccc(CNC(=O)COC(=O)CCc2c[nH]c3ccccc23)cc1 | -10.2 | -1.4 | 23.4 | 0.0 | -17.6
COc1cc(OC)cc(C(=O)NCCOC23CC4CC(CC(C4)C2)C3)c1 | -7.3 | 9.4* | 20.3 | -12.4 | 3.4
CCN(C(=O)CSc1nc2ccccc2c(=O)n1-c1cccc(C)c1)C1CCS(=O)(=O)C1 (stereo not given) | 1.6 | -2.7 | 4.5 | -4.2 | 62.6*
COc1ccc(Cc2nc(-c3cccs3)no2)cc1 | -5.6 | 8.9* | 0.6 | -4.9 | -66.8
SMILES | 14-3-3 Bad inh | Wee1 degr inh | Hck-Nef inh | TbHK1 inh | Mdm2 ligase inh
O=C(c1c(F)cccc1F)N(Cc1ccccn1)C1CCCC1 | 5.2 | -0.7 | 0.3 | -1.3 | -9.8
Cc1ccc(NC2=C(CC(=O)O)C(c3ccccc3)N(c3ccc(C)cc3)C2=O)cc1 (stereo not given) | -20.4 | 2.8 | 0.8 | 34.5 | -16.6
COc1cc(NC(=O)C2CCCCC2)c(OC)cc1NC(=O)CCC(=O)NCc1ccco1 | -1.0 | -0.5 | 1.7 | -0.5 | -8.9
CCOc1ccc(NC(=O)CN2CCN(CC(=O)Nc3cc(OC)cc(OC)c3)CC2)cc1 | 9.6 | 12.6* | -9.8 | -0.6 | -14.5
CCCCc1cc(=O)oc2c(CN(C)C)c(O)c(Cl)cc12 | · | -0.8 | 117.4* | -34.9 | -5.2
Cc1nnc(SCC2=C(C(=O)O)N3C(=O)C(NC(=O)c4cccc(F)c4F)C3SC2)s1 (stereo not given) | 0.4 | -0.2 | 16.7 | 8.0 | -23.9
CN(C)C(=O)c1nc2ccc(Cl)cn2c1CNCc1ccccc1OC(F)(F)F | -3.0 | 4.5 | 6.4 | -1.6 | -1.6
C=Cn1nc(C)c2ccccc2c1=O | -7.8 | 1.0 | 1.6 | -8.4 | -7.0
NC(=O)c1ccc(NC(=O)Cn2c(=O)n(-c3ccccc3)c(=O)c3oc4ccccc4c32)cc1 | -3.5 | 9.9* | 5.2 | -11.7 | -5.9
O=C(OC1CCCCC1)c1ccc2c(c1)C1C=CCC1C(C(=O)O)N2 (stereo not given) | 45.3 | -1.3 | 77.0* | 16.0 | -10.2
Cc1cc(=O)oc2cc(NC(=O)CC3(CC(=O)O)CCCC3)ccc12 | 3.6 | 2.1 | 2.3 | -40.3 | -92.4
N#C/C(=C(/O)COC(=O)c1ccc(O)cc1)c1nc2ccccc2[nH]1 | -0.2 | 8.9* | 22.5 | -16.7 | -28.1
CC(C)C(c1nnnn1C1CCCCC1)N1CCOCC1 (stereo not given) | 7.8 | -1.6 | -0.6 | 1.7 | -14.3
O=C(N/N=C\c1cc(Br)ccc1O)c1ccc(S(=O)(=O)N2CCCCC2)cc1 | -0.9 | 9.1* | 7.0 | -2.4 | 5.8
O=[N+]([O-])c1cc(Br)cc(C=Nc2ccc3c(c2)OCO3)c1O | 16.1 | 9.7* | 39.8 | 22.7 | -6.3
O=C(NCc1ccco1)/C(=C/c1cccnc1)NC(=O)c1cccc(Br)c1 | 77.1*[fluorescence artefact?] | -2.0 | -1.1 | 1.0 | 8.1
COc1ccc(S(=O)CC(=O)Nc2ccccc2Cl)cc1 (stereo not given) | -3.5 | 9.7* | 0.9 | 2.2 | 1.6
CC(C)c1nc2c(c(=O)c3ccccc3n2C)c(=O)n1CCc1ccccc1 | 3.7 | 10.5* | 8.7 | -12.9 | -7.2
CNC(=O)COC(=O)COc1ccc2c(C)cc(=O)oc2c1 | 4.0 | -2.2 | 0.8 | -8.5 | -5.1
Cc1ccc(N2NC(=O)/C(=C/c3ccc(-c4ccc(Cl)c(C(=O)O)c4)o3)C2=O)cc1 | 4.2 | -3.7 | 25.1 | 11.3 | -12.5
S=c1[nH]nc(-c2ccccn2)n1/N=C/c1ccc(-c2ccccc2Cl)o1 | -14.9 | 4.4 | 75.7* | -30.7 | -4.9
CC(C)NS(=O)(=O)c1ccc(CCC(=O)NCc2ccco2)cc1 | 6.9 | 2.5 | -7.9 | 1.2 | -36.4
CN1CCN(c2ccc(C(=O)c3cn(-c4ccc(F)c(Cl)c4)nn3)cc2)CC1 | 76.3* | -2.1 | 2.5 | 3.0 | -16.1
CC1(C)CC2CC(C)(CN2C(=O)COC(=O)CNC(=O)c2ccc(Cl)c(Cl)c2)C1 (stereo not given) | -0.1 | 10.6* | 1.1 | -8.7 | -0.3
O=C1C2=C(NC(=S)NC2c2ccc(Cl)cc2)NC(c2ccc(Cl)cc2)N1c1ccc(Cl)cc1 (stereo not given) | 25.7 | 10.2* | 1.0 | 0.4 | -6.8
Cc1cc(C(=O)c2ccc(C(C)(C)C)cc2)c(NC(=O)CCl)s1 | -7.4 | 2.4 | 0.5 | 5.7 | ·
COc1cc(/C=N/Nc2cc(C)nc(NS(=O)(=O)c3ccc(C)cc3)n2)ccc1O | 8.9 | 1.7 | 15.9 | -47.4 | -9.1
CCn1c(SCC(=O)N2CCN(c3ccccc3)CC2)nnc1-c1c[nH]c2ccccc12 | 5.2 | 1.4 | 0.1 | -9.3 | -5.5
